Common to all, as to format: functional, cell-based
Assay [1] concerns the target T1, Glutamate receptor 4 (Homo sapiens, UniProt P48058). The experiment in a line: Activity against human GLUR4 flip expressed in HEK293 cells assessed as glutamate-stimulated calcium influx by FLIPR assay. In outline: (§1)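 Stably transfected HEK-293 cells expressing homomeric GluR4 (flip or flop splice form) loaded with 8 µM Fluo3-AM for 60 min in HEPES-buffered saline (5 mM CaCl2, 5.5 mM glucose). Compounds from DMSO (0.1–3 µM) co-applied with 100 µM glutamate; calcium influx read by FLIPR. Duplicate 10-point curves; response expressed as % of 100 µM cyclothiazide, EC50 calculated.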

Assay [2] concerns the target T1, Glutamate receptor 4. Briefly: Activity against human GLUR4 flop expressed in HEK293 cells assessed as glutamate-stimulated calcium influx by FLIPR assay. In outline:
as §1

Assay [3] addresses T2, Glutamate receptor 2 (Homo sapiens, UniProt P42262). Briefly: Activity against human GLUR2 flop expressed in HEK293 cells assessed as glutamate-stimulated calcium influx by FLIPR assay.
For assay [4], the target named is T2, Glutamate receptor 2. The experiment in a line: Activity against human GLUR2 flip expressed in HEK293 cells assessed as glutamate-stimulated calcium influx by FLIPR assay.

A value given as a limit tells only on which side of the number the result lay.

The EC50 is the concentration needed to bring the measured effect to its halfway point.

T2 sequence (P42262 whole entry): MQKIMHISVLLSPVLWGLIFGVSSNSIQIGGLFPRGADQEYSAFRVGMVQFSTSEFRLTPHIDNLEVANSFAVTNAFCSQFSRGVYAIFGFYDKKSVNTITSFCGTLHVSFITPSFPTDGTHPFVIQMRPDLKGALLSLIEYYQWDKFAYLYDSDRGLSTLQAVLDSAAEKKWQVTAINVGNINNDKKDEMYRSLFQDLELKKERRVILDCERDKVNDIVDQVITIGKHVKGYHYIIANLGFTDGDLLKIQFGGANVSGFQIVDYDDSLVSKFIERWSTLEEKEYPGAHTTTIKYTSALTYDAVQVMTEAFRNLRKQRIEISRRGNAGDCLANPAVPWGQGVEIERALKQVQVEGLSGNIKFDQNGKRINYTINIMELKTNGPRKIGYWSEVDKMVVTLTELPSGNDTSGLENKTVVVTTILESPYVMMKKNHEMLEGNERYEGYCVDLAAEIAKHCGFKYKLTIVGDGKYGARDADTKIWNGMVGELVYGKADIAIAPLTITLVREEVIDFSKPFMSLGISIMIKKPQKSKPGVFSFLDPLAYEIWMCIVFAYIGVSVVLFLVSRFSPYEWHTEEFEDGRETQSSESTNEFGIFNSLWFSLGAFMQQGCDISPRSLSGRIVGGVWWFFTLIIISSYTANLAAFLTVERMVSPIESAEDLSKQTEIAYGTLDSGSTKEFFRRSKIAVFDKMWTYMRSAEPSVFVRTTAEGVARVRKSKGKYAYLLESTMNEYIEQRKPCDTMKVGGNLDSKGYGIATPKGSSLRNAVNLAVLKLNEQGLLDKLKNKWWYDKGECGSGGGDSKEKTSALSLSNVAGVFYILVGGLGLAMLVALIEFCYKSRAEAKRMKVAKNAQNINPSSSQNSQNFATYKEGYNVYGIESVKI
T1 sequence (P48058 whole entry, canonical isoform): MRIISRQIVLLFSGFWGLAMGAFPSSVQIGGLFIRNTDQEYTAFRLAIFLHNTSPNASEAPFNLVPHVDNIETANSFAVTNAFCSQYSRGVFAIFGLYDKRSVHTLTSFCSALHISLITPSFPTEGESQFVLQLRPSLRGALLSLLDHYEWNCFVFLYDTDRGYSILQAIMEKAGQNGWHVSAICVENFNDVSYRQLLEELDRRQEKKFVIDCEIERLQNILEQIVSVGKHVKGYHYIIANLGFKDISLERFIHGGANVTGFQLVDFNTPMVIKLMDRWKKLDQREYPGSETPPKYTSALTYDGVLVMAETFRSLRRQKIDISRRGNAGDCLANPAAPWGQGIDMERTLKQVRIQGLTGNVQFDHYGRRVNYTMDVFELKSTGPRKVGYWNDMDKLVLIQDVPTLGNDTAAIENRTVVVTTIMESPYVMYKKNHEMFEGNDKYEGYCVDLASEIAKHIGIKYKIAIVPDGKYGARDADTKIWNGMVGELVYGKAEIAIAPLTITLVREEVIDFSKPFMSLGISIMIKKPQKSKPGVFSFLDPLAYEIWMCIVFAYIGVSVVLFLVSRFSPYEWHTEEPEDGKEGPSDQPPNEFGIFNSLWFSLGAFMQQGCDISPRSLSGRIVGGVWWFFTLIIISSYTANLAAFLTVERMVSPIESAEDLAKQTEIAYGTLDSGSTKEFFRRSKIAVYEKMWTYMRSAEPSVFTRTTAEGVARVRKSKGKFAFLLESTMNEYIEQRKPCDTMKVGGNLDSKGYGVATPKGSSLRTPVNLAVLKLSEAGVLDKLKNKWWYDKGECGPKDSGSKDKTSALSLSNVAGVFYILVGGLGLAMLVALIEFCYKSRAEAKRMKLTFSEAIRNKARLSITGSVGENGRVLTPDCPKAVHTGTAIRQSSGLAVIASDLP

For the compound `CCCSc1sc(C(=O)O)c(-c2ccc(C(C)(C)C)cc2)c1C#N`, the half-maximal effective concentration (EC50) at Glutamate receptor 4 [1] was 2.89 µM; on Glutamate receptor 4 [2] it was over 3 µM.

`CC(C)Sc1sc(C(=O)O)c(-c2ccc(C(C)(C)C)cc2)c1C#N`: the half-maximal effective concentration (EC50) on Glutamate receptor 4 [1] is 1.87 µM; at Glutamate receptor 4 [2], over 3 µM.

Turning to `CSc1oc(C(=O)O)c(-c2ccc(C(C)(C)C)cc2)c1C#N`, the concentration for a half-maximal effect (EC50) on Glutamate receptor 4 [1] is 1.98 µM; on Glutamate receptor 4 [2] it was over 3 µM.

Turning to `C[S+]([O-])c1sc(C(=O)O)c(-c2ccc(C(C)(C)C)cc2)c1C#N` (stereo not given), the EC50 at Glutamate receptor 4 [1] is 0.489 µM; on Glutamate receptor 4 [2] it was over 3 µM.

With `CCOC(=O)c1sc(SC)c(C#N)c1-c1ccc(C(C)(C)C)cc1`, the 50% effective concentration (EC50) on Glutamate receptor 2 [3], at Glutamate receptor 4 [1], on Glutamate receptor 2 [4] and at Glutamate receptor 4 [2] was over 3 µM in each case.

With `CSc1c(C#N)c(-c2ccc(C(C)(C)C)cc2)c(C(=O)O)n1C`, the EC50 at Glutamate receptor 2 [3] was 0.663 µM; on Glutamate receptor 4 [1] it was 0.554 µM; on Glutamate receptor 2 [4], 0.684 µM; on Glutamate receptor 4 [2] it was 1.42 µM.

For the compound `CC(C)(C)c1ccc(-c2c(C(=O)O)sc(N3CCCC3)c2C#N)cc1`, the EC50 at Glutamate receptor 2 [3] was 2.43 µM; on Glutamate receptor 4 [1] it was 1.01 µM; at Glutamate receptor 2 [4] it was 1.14 µM; at Glutamate receptor 4 [2], over 3 µM.

As for `CC(CNS(=O)(=O)C(C)C)c1ccc(-c2ccc(C#N)cc2)cc1` (stereo not given), the EC50 on Glutamate receptor 2 [3] is 1.91 µM; on Glutamate receptor 4 [1], 0.42 µM; at Glutamate receptor 2 [4], 0.559 µM; at Glutamate receptor 4 [2], 1.06 µM.

`CC(C)(C)c1ccc(-c2c(C(=O)O)sc(C(F)(F)F)c2C#N)cc1`: the concentration giving a half-maximal response (EC50) was found to be 0.231 µM on Glutamate receptor 2 [3], 0.273 µM on Glutamate receptor 4 [1], 0.078 µM at Glutamate receptor 2 [4] and 0.488 µM on Glutamate receptor 4 [2].

As to `CSc1sc(C(=O)O)c(-c2ccc(-c3ccccc3)cc2)c1C#N`, the EC50 is 0.795 µM at Glutamate receptor 4 [1] and over 3 µM on Glutamate receptor 4 [2].

`CCc1sc(C(=O)O)c(-c2ccc(C(C)(C)C)cc2)c1C#N`: the EC50 on Glutamate receptor 2 [3] was 0.216 µM; on Glutamate receptor 4 [1] it was 0.183 µM; on Glutamate receptor 2 [4], 0.047 µM; on Glutamate receptor 4 [2], 1.22 µM.

As to `CCSc1sc(C(=O)O)c(-c2ccc(C(C)(C)C)cc2)c1C#N`, the EC50 on Glutamate receptor 4 [1] is 0.44 µM; at Glutamate receptor 4 [2], over 3 µM.

As to `CC(C)(C)c1ccc(-c2c(C(=O)O)sc(S(C)(=O)=O)c2C#N)cc1`, the 50% effective concentration (EC50) is 1.81 µM on Glutamate receptor 2 [3], 0.629 µM at Glutamate receptor 4 [1], 0.333 µM on Glutamate receptor 2 [4] and over 3 µM at Glutamate receptor 4 [2].

For the compound `CC(C)(C)c1ccc(-c2c(C(=O)O)sc(Sc3ccccc3)c2C#N)cc1`, the EC50 on Glutamate receptor 4 [1] and on Glutamate receptor 4 [2] was over 3 µM in each case.

For the compound `CC(C)(C)c1ccc(-c2c(C#N)csc2C(=O)O)cc1`, the 50% effective concentration (EC50) at Glutamate receptor 2 [3], on Glutamate receptor 4 [1], on Glutamate receptor 2 [4] and at Glutamate receptor 4 [2] was over 3 µM throughout.

Consider `CN(C)c1sc(C(=O)O)c(-c2ccc(C(C)(C)C)cc2)c1C#N`, for which the concentration giving a half-maximal response (EC50) is 2.85 µM at Glutamate receptor 2 [3], 0.474 µM at Glutamate receptor 4 [1], 0.176 µM at Glutamate receptor 2 [4] and over 3 µM at Glutamate receptor 4 [2].

These data come from ChEMBL document CHEMBL1146878, “A novel class of AMPA receptor allosteric modulators. Part 1: design, synthesis, and SAR of 3-aryl-4-cyano-5-substituted-heteroaryl-2-carboxylic acid derivatives” (Bioorg Med Chem Lett, 2006).
